Measurements as given in PMC2764298 (Biochemical and biophysical research communications, 2009).

Assays:
P-gp ATPase activity = P-gp ATPase activity (Homo sapiens, UniProt P08183); test: P-gp ATPase assay, crude High Five insect cell membranes; type: biochemical; details: Pi release
P-gp [1] = molecular target: T1, P-gp (Homo sapiens, UniProt P08183); test: [3H]daunomycin radioactive substrate accumulation assay in MCF-7/DX1 cells; type: cell-based; details: read-out: IC50, cellular accumulation of [3H]daunomycin, [3H]daunomycin 0.25 µCi/mL, scintillation counting
P-gp [2] = molecular target: T1, P-gp; test: rhodamine 123 accumulation assay by flow cytometry in MCF-7/DX1 cells; type: cell-based
Procedure, shortened: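 P-gp-overexpressing MCF-7/DX1 breast adenocarcinoma cells, maintained with 1 µM doxorubicin. 125,000 cells in suspension loaded with 0.5 µg/mL (1.3 µM) rhodamine 123, alone or with test compound, 30–40 min, 37°C. Pelleted, then re-incubated 30–40 min, 37°C in fresh medium with test compound or 1 µM GF120918. Resuspended in ice-cold PBS pH 7.4; 488 nm laser, 530 band-pass (FL1), 10,000 cells/point. IC50 fitted from concentration series.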

T1 sequence (P08183 whole entry): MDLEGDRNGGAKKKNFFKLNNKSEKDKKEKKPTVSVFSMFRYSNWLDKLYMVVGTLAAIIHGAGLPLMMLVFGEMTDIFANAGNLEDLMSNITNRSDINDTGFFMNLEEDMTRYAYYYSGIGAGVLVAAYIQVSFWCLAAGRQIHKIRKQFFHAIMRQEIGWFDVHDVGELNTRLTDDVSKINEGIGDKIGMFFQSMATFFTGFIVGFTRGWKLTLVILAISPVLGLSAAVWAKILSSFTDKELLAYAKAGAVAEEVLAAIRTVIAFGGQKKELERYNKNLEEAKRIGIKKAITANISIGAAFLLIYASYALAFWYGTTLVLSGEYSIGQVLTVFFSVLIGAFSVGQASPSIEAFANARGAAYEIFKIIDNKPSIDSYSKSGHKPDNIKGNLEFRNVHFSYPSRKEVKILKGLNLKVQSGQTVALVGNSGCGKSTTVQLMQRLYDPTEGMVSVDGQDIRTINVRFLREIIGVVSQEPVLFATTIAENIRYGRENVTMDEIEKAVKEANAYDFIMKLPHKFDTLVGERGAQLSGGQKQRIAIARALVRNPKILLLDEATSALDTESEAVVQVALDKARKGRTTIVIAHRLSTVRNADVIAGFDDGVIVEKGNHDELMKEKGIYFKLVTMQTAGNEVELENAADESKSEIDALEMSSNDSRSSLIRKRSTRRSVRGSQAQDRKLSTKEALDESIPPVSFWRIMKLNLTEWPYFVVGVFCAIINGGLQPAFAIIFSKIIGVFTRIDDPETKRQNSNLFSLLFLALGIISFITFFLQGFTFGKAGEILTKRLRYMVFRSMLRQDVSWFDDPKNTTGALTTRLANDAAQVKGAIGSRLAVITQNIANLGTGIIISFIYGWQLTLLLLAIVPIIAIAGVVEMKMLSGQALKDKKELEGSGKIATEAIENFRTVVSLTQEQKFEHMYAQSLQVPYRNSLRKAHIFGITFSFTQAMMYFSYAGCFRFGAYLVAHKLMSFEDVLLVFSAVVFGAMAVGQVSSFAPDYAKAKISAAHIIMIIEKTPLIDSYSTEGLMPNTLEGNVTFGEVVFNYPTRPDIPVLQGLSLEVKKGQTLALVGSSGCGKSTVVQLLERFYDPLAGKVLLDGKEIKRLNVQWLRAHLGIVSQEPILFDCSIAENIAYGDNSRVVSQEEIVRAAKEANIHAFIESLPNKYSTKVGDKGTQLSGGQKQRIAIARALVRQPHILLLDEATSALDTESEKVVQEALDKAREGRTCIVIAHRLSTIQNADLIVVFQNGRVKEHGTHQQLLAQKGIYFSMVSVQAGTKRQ
P-gp ATPase activity, sequence (P08183 whole entry): as above

SMILES | effect on P-gp ATPase activity at low concentrations (P-gp ATPase activity; Gal-2 < 1 µM) | effect on P-gp ATPase activity at higher concentrations (P-gp ATPase activity; Gal-2 > 5 µM) | IC50 (P-gp [1]) [nM] | more active than the known P-gp inhibitor GF120918 (rhodamine 123 accumulation) (P-gp [2]; MCF-7/DX1 cells, both at 1 µM) | IC50 (P-gp [2]) [nM]
COc1ccc2c3c1O[C@H]1C[C@@H](OC(=O)CCCCCCCCC(=O)O[C@H]4C=C[C@@]56CCN(C)Cc7ccc(OC)c(c75)O[C@H]6C4)C=C[C@@]31CCN(C)C2 [Gal-2] | stimulated ATPase activity | ATPase stimulation was found to decrease in a concentration-dependent manner | 2000 ± 400 | approximately 20% | 
COc1ccc2c3c1O[C@H]1C[C@@H](O)C=C[C@@]31CCN(C)C2 [galantamine, reference compound] |  |  |  |  | > 100000
